Data reported in ChEMBL document CHEMBL4014341, “Discovery of a Human Neuromedin U Receptor 1-Selective Hexapeptide Agonist with Enhanced Serum Stability” (J Med Chem, 2017).
One block for each molecule: values may come before it. Activity calls are given as the source filed them. The calls are words filed in the database; no cut-off is given here. Square brackets hold non-standard residues; d marks the D form. Peptide text beside a SMILES is read from it. * marks the point of attachment. Bip = N[C@@H](Cc1ccc(-c2ccccc2)cc1)C(=O)O; Phe(4-CN) = N#Cc1ccc(C[C@H](N)C(=O)O)cc1; Phe(4-Cl) = N[C@@H](Cc1ccc(Cl)cc1)C(=O)O; αMeW = C[C@](N)(Cc1c[nH]c2ccccc12)C(=O)O; Dip = N[C@H](C(=O)O)C(c1ccccc1)c1ccccc1; Phe(2-F) = N[C@@H](Cc1ccccc1F)C(=O)O; Acetyl(2-thienyl) = O=C(Cc1cccs1)*

Legend:
[1] = target: Neuromedin-U receptor 2 (Homo sapiens) (UniProt Q9GZQ4); experiment: Agonist activity at human NMUR2 expressed in CHO cells assessed as induction of Ca2+ flux at 10 nM after 18 hrs by Fluo-4 AM dye based FLIPR assay relative to NMU; type: functional, cell-based
Neuromedin-U receptor 2 (Homo sapiens), sequence (Q9GZQ4 whole entry): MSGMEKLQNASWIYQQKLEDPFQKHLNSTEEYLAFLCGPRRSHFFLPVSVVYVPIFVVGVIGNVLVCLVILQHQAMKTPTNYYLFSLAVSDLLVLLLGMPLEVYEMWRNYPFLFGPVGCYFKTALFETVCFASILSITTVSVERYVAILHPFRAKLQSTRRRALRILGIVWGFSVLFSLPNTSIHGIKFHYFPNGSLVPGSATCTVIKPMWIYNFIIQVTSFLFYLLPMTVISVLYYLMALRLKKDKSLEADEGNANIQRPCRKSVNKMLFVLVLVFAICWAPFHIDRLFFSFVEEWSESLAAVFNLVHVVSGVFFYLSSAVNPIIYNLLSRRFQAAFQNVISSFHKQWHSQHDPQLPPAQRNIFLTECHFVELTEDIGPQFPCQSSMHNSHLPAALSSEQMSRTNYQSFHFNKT
How it was run: (§1)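 Human NMUR1 or NMUR2 stably expressed in CHO cells was assayed by Fluo-4 AM (4 μM, 40 min) FLIPR calcium flux, with cells seeded 18 h before. Peptides were tested at single concentrations of 0.1, 10 or 100 nM. Maximal response is expressed as % of hNMU at 1000 nM (=100%).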

Rattus norvegicus = organism: Rattus norvegicus; experiment: Stability in rat serum at 1 mM at 120 mins by RP-HPLC/MS analysis
Serum = experiment: Drug level in rat serum treated with (S)-2-((S)-2-((S)-1-((S)-2-((S)-2-((S)-3-(1H-indol-3-yl)-2-(2-(thiophen-2-yl)acetamido)propanamido)-3-(1H-indol-2-yl)propanamido)-5-guanidinopentanoyl)pyrrolidine-2-carboxamido)-5-guanidinopentanamido)succinamide at 1 mM after 120 mins by RP-HPLC analysis; type: ADME, cell-free; conditions: 2 h, 1000 µM
[2] = target: T1, Neuromedin-U receptor 1 (Homo sapiens) (UniProt Q9HB89); experiment: Agonist activity at human NMUR1 expressed in CHO cells assessed as induction of Ca2+ flux at 100 nM after 18 hrs by Fluo-4 AM dye based FLIPR assay relative to NMU; type: functional, cell-based; how it was run: as §1
T1 sequence (whole entry): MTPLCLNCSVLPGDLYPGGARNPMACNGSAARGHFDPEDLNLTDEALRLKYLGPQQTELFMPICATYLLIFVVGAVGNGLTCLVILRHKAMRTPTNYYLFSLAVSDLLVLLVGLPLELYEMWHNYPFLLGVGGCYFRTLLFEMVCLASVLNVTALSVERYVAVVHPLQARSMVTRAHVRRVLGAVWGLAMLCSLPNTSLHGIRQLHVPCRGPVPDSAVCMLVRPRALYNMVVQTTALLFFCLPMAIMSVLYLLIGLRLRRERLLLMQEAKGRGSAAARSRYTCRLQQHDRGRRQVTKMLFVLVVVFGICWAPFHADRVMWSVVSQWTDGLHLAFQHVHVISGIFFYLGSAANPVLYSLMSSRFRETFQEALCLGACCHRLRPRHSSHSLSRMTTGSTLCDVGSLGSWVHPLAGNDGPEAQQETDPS

[3] = target: Neuromedin-U receptor 2 (Homo sapiens) (UniProt Q9GZQ4); experiment: Agonist activity at human NMUR2 expressed in CHO cells assessed as induction of Ca2+ flux at 100 nM after 18 hrs by Fluo-4 AM dye based FLIPR assay relative to NMU; type: functional, cell-based; how it was run: as §1
[4] = target: T1, Neuromedin-U receptor 1 (Homo sapiens); experiment: Agonist activity at human NMUR1 expressed in CHO cells assessed as induction of Ca2+ flux at 0.1 nM after 18 hrs by Fluo-4 AM dye based FLIPR assay relative to NMU; type: functional, cell-based; how it was run: as §1
Neuromedin-U receptor 1 = target: T2, Neuromedin-U receptor 1 (Mus musculus, UniProt O55040); experiment: Agonist activity at mouse NMUR1 expressed in HEK293 cells assessed as induction of calcium mobilization after 18 hrs by Fluo-4 AM dye based FLIPR assay; type: functional, cell-based
T2 sequence (O55040 whole entry): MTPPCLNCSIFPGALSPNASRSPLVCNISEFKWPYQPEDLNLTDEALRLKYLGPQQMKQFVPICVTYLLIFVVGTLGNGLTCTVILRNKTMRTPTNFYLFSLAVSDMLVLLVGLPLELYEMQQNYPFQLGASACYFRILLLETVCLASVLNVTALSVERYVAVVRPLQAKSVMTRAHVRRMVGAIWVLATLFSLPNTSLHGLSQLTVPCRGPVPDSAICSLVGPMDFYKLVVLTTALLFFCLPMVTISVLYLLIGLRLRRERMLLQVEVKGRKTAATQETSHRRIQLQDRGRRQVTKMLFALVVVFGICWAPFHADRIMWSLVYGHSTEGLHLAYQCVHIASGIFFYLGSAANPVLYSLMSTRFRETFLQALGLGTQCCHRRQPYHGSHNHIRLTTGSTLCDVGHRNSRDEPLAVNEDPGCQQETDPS

[5] = target: Neuromedin-U receptor 2 (Homo sapiens) (UniProt Q9GZQ4); experiment: Agonist activity at human NMUR2 expressed in CHO cells assessed as induction of Ca2+ flux at 0.1 to 10 nM after 18 hrs by Fluo-4 AM dye based FLIPR assay relative to NMU; type: functional, cell-based; how it was run: as §1
[6] = target: T1, Neuromedin-U receptor 1 (Homo sapiens); experiment: Agonist activity at human NMUR1 expressed in CHO cells assessed as induction of Ca2+ flux at 0.1 to 10 nM after 18 hrs by Fluo-4 AM dye based FLIPR assay relative to NMU; type: functional, cell-based; how it was run: as §1
Prothrombin = Prothrombin (Homo sapiens, UniProt P00734); experiment: Drug metabolism in human serum treated with (S)-2-((S)-1-((S)-2-((S)-2-((S)-3-(1H-indol-3-yl)-2-(2-(thiophen-2-yl)acetamido)propanamido)-3-(1H-indol-3-yl)-2-methylpropanamido)-5-guanidinopentanoyl)pyrrolidine-2-carboxamido)-5-guanidinopentanoic acid assessed as thrombin-mediated metabolite formation at 1 mM after 120 mins by RP-HPLC analysis; type: ADME; conditions: 2 h, 1000 µM
[7] = target: Neuromedin-U receptor 2 (Homo sapiens) (UniProt Q9GZQ4); experiment: Agonist activity at human NMUR2 expressed in CHO cells assessed as induction of Ca2+ flux at 0.1 uM after 18 hrs by Fluo-4 AM dye based FLIPR assay relative to NMU; type: functional, cell-based; how it was run: as §1

Structure (SMILES): N=C(N)NCCC[C@H](NC(=O)[C@@H]1CCCN1C(=O)[C@H](CCCNC(=N)N)NC(=O)[C@H](Cc1ccc(Cl)cc1)NC(=O)[C@H](Cc1c[nH]c2ccccc12)NC(=O)Cc1cccs1)C(=O)N[C@@H](CC(N)=O)C(N)=O ({Acetyl(2-thienyl)}-W[Phe(4-Cl)]RPRN-NH2)
Activity [1]: Active

Structure (SMILES): N=C(N)NCCC[C@H](NC(=O)[C@@H]1CCCN1C(=O)[C@H](CCCNC(=N)N)NC(=O)[C@H](Cc1c[nH]c2ccccc12)NC(=O)[C@H](Cc1c[nH]c2ccccc12)NC(=O)Cc1cccs1)C(=O)O ({Acetyl(2-thienyl)}-WWRPR-OH)
remaining at 2 h, 1000 µM (Rattus norvegicus): 52%
Drug metabolism (Serum): Metabolite_Detected

Structure (SMILES): N=C(N)NCCC[C@H](NC(=O)[C@@H]1CCCN1C(=O)[C@H](CCCNC(=N)N)NC(=O)[C@@H](NC(=O)[C@H](Cc1c[nH]c2ccccc12)NC(=O)Cc1cccs1)C(c1ccccc1)c1ccccc1)C(=O)N[C@@H](CC(N)=O)C(N)=O ({Acetyl(2-thienyl)}-W[Dip]RPRN-NH2)
Activity [2]: inactive
Activity [3]: inactive

Structure (SMILES): N#Cc1ccc(C[C@H](NC(=O)[C@H](Cc2c[nH]c3ccccc23)NC(=O)Cc2cccs2)C(=O)N[C@@H](CCCNC(=N)N)C(=O)N2CCC[C@H]2C(=O)N[C@@H](CCCNC(=N)N)C(=O)N[C@@H](CC(N)=O)C(N)=O)cc1 ({Acetyl(2-thienyl)}-W[Phe(4-CN)]RPRN-NH2)
Activity [1]: inactive

Further lines, results first:

Activity [4]: Active
Activity [1]: inactive
Structure (SMILES): N=C(N)NCCC[C@H](NC(=O)[C@@H]1CCCN1C(=O)[C@H](CCCNC(=N)N)NC(=O)[C@H](Cc1ccc(-c2ccccc2)cc1)NC(=O)[C@H](Cc1c[nH]c2ccccc12)NC(=O)Cc1cccs1)C(=O)N[C@@H](CC(N)=O)C(N)=O ({Acetyl(2-thienyl)}-W[Bip]RPRN-NH2)

Drug metabolism (Serum): Metabolite_Detected
Structure (SMILES): O=C(Cc1cccs1)N[C@@H](Cc1c[nH]c2ccccc12)C(=O)N[C@@H](Cc1c[nH]c2ccccc12)C(=O)O

EC50 (Neuromedin-U receptor 1): 0.42 nM
Structure (SMILES): CC(C)C[C@H](NC(=O)[C@H](Cc1ccccc1)NC(=O)[C@H](Cc1ccc(O)cc1)NC(=O)CNC(=O)[C@H](CCCCN)NC(=O)[C@H](CO)NC(=O)[C@H](CCC(N)=O)NC(=O)CNC(=O)[C@@H](NC(=O)[C@H](CO)NC(=O)[C@@H]1CCCN1C(=O)[C@H](CO)NC(=O)[C@H](CCC(N)=O)NC(=O)[C@H](Cc1ccc(O)cc1)NC(=O)[C@H](CCC(=O)O)NC(=O)[C@H](C)NC(=O)[C@H](CCCCN)NC(=O)[C@@H](N)Cc1ccccc1)C(C)C)C(=O)N[C@@H](Cc1ccccc1)C(=O)N[C@@H](CCCNC(=N)N)C(=O)N1CCC[C@H]1C(=O)N[C@@H](CCCNC(=N)N)C(=O)N[C@@H](CC(N)=O)C(N)=O (H-FKAEYQSPSVGQSKGYFLFRPRN-NH2)

Activity [5]: Active
Activity [6]: Active
Structure (SMILES): N=C(N)NCCC[C@H](NC(=O)[C@@H]1CCCN1C(=O)[C@H](CCCNC(=N)N)NC(=O)[C@H](Cc1ccccc1F)NC(=O)[C@H](Cc1c[nH]c2ccccc12)NC(=O)Cc1cccs1)C(=O)N[C@@H](CC(N)=O)C(N)=O ({Acetyl(2-thienyl)}-W[Phe(2-F)]RPRN-NH2)

Drug metabolism (Prothrombin): Metabolite_Detected
remaining at 2 h, 1000 µM (Rattus norvegicus): 101%
Activity [7]: inactive
Activity [6]: Active
Structure (SMILES): C[C@@](Cc1c[nH]c2ccccc12)(NC(=O)[C@H](Cc1c[nH]c2ccccc12)NC(=O)Cc1cccs1)C(=O)N[C@@H](CCCNC(=N)N)C(=O)N1CCC[C@H]1C(=O)N[C@@H](CCCNC(=N)N)C(=O)O ({Acetyl(2-thienyl)}-W[αMeW]RPR-OH)
